Screening data from PubChem.
MEKK2 WT-MEK5 – modulators of MEK5 binding to wildtype MEKK2, primary screen, biochemical, multiplex bead flow cytometry, Alexa488-MEK5; Mitogen-activated protein kinase kinase kinase 2 (Homo sapiens), Q9Y2U5; 290,000 tested, 1.1% active; binding response (% of control), % at 10 µM; Alexa488-MEK5 binding to MEKK2 WT; actives lie on both sides; AID 1531, 2009; in the data active means binding response below about 67% or above about 130%; inconclusive means no clear call, values can overlap the other calls; inactive means in between
MEKK2mut PB1 HTS – MEK5 binding signal on mutant MEKK2 PB1, primary screen, biochemical, multiplex bead flow cytometry, Alexa488-MEK5. Alexa488-MEK5 binding to MEKK2 mutant. percent response, % at 10 µM. 290,000 tested, 0.35% active; in the data active means percent response above about 24%, passing the limit was not always enough
FID counter – compounds displacing fluorescent DNA intercalator, primary screen, artefact control for HCV NS3 helicase inhibitor project, biochemical, FID fluorescence; DNA fluorescent intercalator displacement; inhibition, % at 7.9 µM; 290,000 tested, 0.17% active; AID 1845, 2009; in the data active means inhibition above about 37%;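 further: higher means more ethidium bromide displaced from hairpin DNA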
T cruzi inh – inhibitors of intracellular T. cruzi growth, primary screen, luminescence, NIH3T3 host cells; AID 1885, 2009; inhibition, % (concentration not given with the values); 300,000 tested, 1.4% active; T. cruzi beta-gal in NIH3T3, 90 h;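 active means mean inhibition across valid replicates above about 55%, limit read from the data; inconclusive means mean below that limit but half or more replicates reach it; inactive means mean below it, under half of replicates reach it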;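 further: signal also drops with host cell toxicity which is not excluded here; higher percent means less beta-gal luminescence so fewer parasites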
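Material: NIH/3T3 host cells with β-galactosidase reporter T. cruzi; Input: 5,000 host fibroblasts per well; Medium: DMEM, 2% fetal bovine serum; Compound: 50 nL DMSO compound solution per well; Schedule: 3 h host attachment, then at least 90 h co-culture; Detection: luminescent β-galactosidase signal after 60 min lysis.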
HCV NS3 hel inh – inhibitors of HCV NS3 helicase, primary screen, biochemical, Cy5 molecular beacon fluorescence. Hepatitis C virus NS3 helicase. NS3 helicase DNA unwinding. inhibition, % at 10.9 µM. 290,000 tested, 0.56% active;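 active means inhibition above the mean of all tested compounds plus 3 SD, set per campaign, cut at about 35% in these data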
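Test system: hepatitis C virus NS3 helicase domain fragment enzyme. Also added: annealed dual-labelled DNA beacon duplex, ATP-started. Timing: 60 min unwinding reaction at 25 °C after ATP addition. Technique: Cy5 fluorescence. Measure: % inhibition of unwinding.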
MEKK3 PB1 HTS – modulators of MEKK3-MEK5 PB1 binding, primary screen, biochemical, wildtype MEKK3, multiplex bead flow cytometry, Alexa488-MEK5. AID 1529, 2009. bead-based flow cytometry, Alexa488-MEK5 binding to MEKK3; actives lie on both sides; 0 = blocked by unlabeled MEK5, 100 = vehicle. 290,000 tested, 1.4% active. binding response (% of control), % at 10 µM;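 active means binding response more than 3 SD above or below the average of its plate-row segment, actives on both sides; inconclusive means wells at one plate position flagged as instrument error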;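 further: Alexa488 bead fluorescence after subtracting the streptavidin-only scavenger bead signal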
Target sequence (Q99759 whole entry, looked up): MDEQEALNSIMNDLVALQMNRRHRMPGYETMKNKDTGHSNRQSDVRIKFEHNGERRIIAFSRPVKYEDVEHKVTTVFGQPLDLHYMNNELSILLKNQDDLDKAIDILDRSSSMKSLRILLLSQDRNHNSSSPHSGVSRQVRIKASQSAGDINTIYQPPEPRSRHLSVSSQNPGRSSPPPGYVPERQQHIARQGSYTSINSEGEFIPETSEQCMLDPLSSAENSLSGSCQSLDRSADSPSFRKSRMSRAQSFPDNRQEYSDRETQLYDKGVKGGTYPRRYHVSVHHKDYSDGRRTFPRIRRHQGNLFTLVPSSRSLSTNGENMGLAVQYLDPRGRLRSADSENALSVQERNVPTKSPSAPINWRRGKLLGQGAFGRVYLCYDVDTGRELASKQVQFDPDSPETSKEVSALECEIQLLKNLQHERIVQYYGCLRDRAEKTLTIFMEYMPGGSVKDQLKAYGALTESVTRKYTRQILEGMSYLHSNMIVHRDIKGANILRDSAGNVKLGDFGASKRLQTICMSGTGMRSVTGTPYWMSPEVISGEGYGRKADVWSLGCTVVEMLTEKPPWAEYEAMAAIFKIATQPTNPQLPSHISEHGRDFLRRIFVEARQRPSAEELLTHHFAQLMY
Hits are given with their value; . = inactive; ? = inconclusive; / = not tested or not shown. The list is not random: actives were taken first. Their share in the collection is about 4.1%.

SMILES	MEKK2 WT-MEK5	MEKK2mut PB1 HTS	FID counter	T cruzi inh	HCV NS3 hel inh	MEKK3 PB1 HTS
Cc1[nH]n(C2=NCCS2)c(=O)c1N=Nc1cccc(C(F)(F)F)c1	.	.	.	60	.	.
CN(C)CCCNC(=O)/C(=C\c1ccc(-c2cccc([N+](=O)[O-])c2)o1)NC(=O)c1ccccc1	.	.	44	.	.	.
COc1ccc(CCC(=O)N2CCN(C3CCCCC3)CC2)cc1	.	.	.	62	.	.
Cc1c2c(nc3ccccc13)CCC(C(C)(C)C)C2 (configuration not stated)	.	.	.	56.6	.	.
CC(C)(C)c1cc(NC(=O)CSc2nncs2)n(-c2ccccc2)n1	.	.	.	.	.	.
Cc1ccc2c(c1)sc(-c1ccc(N(C)C)cc1)[n+]2C	.	.	.	62	.	.
COc1cccc(Oc2nc(-c3ccncc3)nc3ccccc23)c1	.	.	.	55	.	.
COc1ccc(NC(C)C(=O)N/N=C/c2ccc([N+](=O)[O-])s2)cc1 (configuration not stated)	.	.	.	64.8	.	.
COc1ccc(OCC(O)Cn2c(=N)n(Cc3ccccc3)c3ccccc32)cc1 (configuration not stated)	.	.	48	.	.	.
CCC(C)NS(=O)(=O)c1ccc(NC(=O)C(Sc2ccccc2)c2ccccc2)cc1 (configuration not stated)	.	.	.	57.5	.	.
O=[N+]([O-])c1c(Nc2cccc(O)c2)cc(Cl)c2nonc12	.	.	.	60.3	.	.
COc1ccc(CC(=O)Nc2cc(C)ccn2)cc1OC	/	/	/	.	/	/
CCOC(=O)c1c(NC(=O)N/N=C/c2ccccc2OCC)sc(C(C)=O)c1C	.	.	.	68	.	.
O=C(N/N=C(\c1ccccc1)c1ccccn1)c1ccccc1Cl	.	.	.	62	.	.
CC(C)CCN1CCN(C2CCN(c3ccc4c(c3)OCO4)CC2)CC1CCO (configuration not stated)	.	.	.	66	.	.
COc1ccccc1NC1=C(N2CCCCC2)C(=O)c2ccccc2C1=O	.	.	.	62	.	.
CC(C)C(=O)NC(c1cccc([N+](=O)[O-])c1)c1ccc2cccnc2c1O (configuration not stated)	.	.	.	.	.	.
COc1ccc(-n2c(-c3ccc(Br)cc3)c[n+]3c2SC(C)C3)cc1 (configuration not stated)	.	.	.	90	.	.
Cc1nc(-c2ccccn2)nc(N(C)c2ccccc2)c1Cl	.	.	.	59	.	.
C/C(=N\NS(=O)(=O)c1ccccc1)c1ccc2c(c1)OCCO2	.	.	.	.	.	.
CCCCN1C(=O)C2(NNc3ccccc3O2)c2ccccc21 (configuration not stated)	54	.	.	.	.	.
O=C(Cc1ccc([N+](=O)[O-])cc1)N1CCCCCC1	.	.	.	.	.	.
C[C@@H]1C=CC(=O)O[C@@H]1c1ccc(Cl)cc1	.	.	.	.	.	.
COc1cc(CNCCNC(=O)c2nonc2N)ccc1OCc1ccc(Cl)cc1	.	.	.	.	.	.
COc1ccc(Cc2noc(CN3CCCN(C4Cc5ccccc5C4)CC3)n2)cc1OC	.	.	.	60	.	.
SMILES	MEKK2 WT-MEK5	MEKK2mut PB1 HTS	FID counter	T cruzi inh	HCV NS3 hel inh	MEKK3 PB1 HTS
O=C(c1cccc(C(=O)N2CCN(c3ncccn3)CC2)c1)N1CCN(c2ncccn2)CC1	/	/	.	.	.	/
CCc1c(C)c2cc(Cl)c(O)c(CN3CCCC3)c2oc1=O	.	.	.	.	.	.
Cc1cc([N+](=O)[O-])ccc1N(C)C	.	.	.	.	.	.
COc1ccccc1NC(=O)Cn1nnc(-c2ccccc2NS(=O)(=O)c2ccccc2)n1	.	.	.	.	.	.
COc1ccc(/C(C)=N/NC(=O)c2cccc(S(=O)(=O)N3CCCC3)c2)c(O)c1	/	/	/	61	/	/
Cc1ccc(NC(=O)CNC(=O)c2ccco2)cc1	.	.	.	.	.	.
COc1ccc(C(=O)NNC(=O)CSc2nnc(COc3ccccc3OC)n2C)cc1	.	.	.	.	.	.
CCCN(CCC)C(=O)c1ccc2nc(-c3ccc(OC)c(OC)c3)c(-c3ccc(OC)c(OC)c3)nc2c1	.	.	.	?	.	.
COc1ccccc1Nc1nc(N)nc(CSC(=S)N2CCN(c3ccccc3)CC2)n1	.	.	.	63	.	.
CN(C(=O)CC1C(=O)NCCN1Cc1cccc(C(F)(F)F)c1)C1CCOCC1 (configuration not stated)	.	.	.	.	.	.
CC1(C)Oc2ccc(C(=O)Nc3ccccc3)cc2N(CC#N)C1=O	.	.	.	.	.	.
CCN(CC)CCNC(=O)c1cn(CC)c2cc(N3CCN(C)CC3)c(F)cc2c1=O	.	.	38	.	.	.
CCC(C)C(=O)Nc1nc(C)c(-c2csc(Nc3ccc(Cl)cc3)n2)s1 (configuration not stated)	.	.	.	58	.	.
CC(OC(=O)c1cccc(-n2cnnn2)c1)C(=O)Nc1cccc(Cl)c1 (configuration not stated)	/	/	/	.	/	/
CCN(CC)CCCC(C)Nc1c2ccc(Cl)cc2nc2ccc(OC)cc12 (configuration not stated)	.	.	.	/	.	.
COc1ccc(S(=O)(=O)n2c(CCN3CCOCC3)nc3ccccc32)cc1	.	.	.	.	.	.
CCCCCCOc1ccc(C(=O)O)cc1	.	.	.	.	.	.
O=C(Nc1ccncc1)Nc1cc(Cl)ccc1Cl	.	.	.	57.2	.	.
O=S(=O)(C/C(=C/CO)S(=O)(=O)c1ccccc1)c1ccccc1	.	.	.	62	.	.
CCCN(CCC)S(=O)(=O)c1ccc(NC(=O)Cc2cccs2)cc1	.	.	.	.	.	.
Cc1ccc(CN2C(=O)CCC2C(=O)NC2CCCC2)cc1 (configuration not stated)	.	.	.	.	.	.
O=C(NC1CCN(Cc2ccccc2)CC1)c1ccccc1OCc1ccccc1	.	.	.	.	.	.
